This note sets out measurements from ChEMBL document CHEMBL4177756, “Small Molecule Neuropilin-1 Antagonists Combine Antiangiogenic and Antitumor Activity with Immune Modulation through Reduction of Transforming Growth Factor Beta (TGFβ) Production in Regulatory T-Cells” (J Med Chem, 2018).

pIC50, pKd: −log10 of the molar value. The source made the active and inactive calls. No cut-off for these calls is given here. Positions of bridges follow the written chain, without caps; N, C: chain ends. Residues, ends and D or L forms follow the SMILES beside them. *: point of attachment. Octanoyl = CCCCCCCC(=O)*

In series [1] the test system is Mus musculus. Put plainly: Tmax in BALB/c mouse at 2 mg/kg, iv administered as bolus dose by LC-MS method. Format: ADME, organism-based. Particulars: in vivo. The procedure, abridged: (§1)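 Female BALB/c mice, 6–8 weeks old, received 2 mg/kg as a tail-vein bolus formulated in 7.5% DMSO. Blood was taken by cardiac puncture at 5, 15, 30, 60, 180 and 240 min. Plasma was separated by centrifugation, snap-frozen and assayed by LC-MS/MS with electrospray ionization.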

Series [2] addresses T1, Neuropilin-1 (Homo sapiens, UniProt O14786). Kind of series: Binding affinity to N-terminal His6-tagged recombinant human NRP1-b1 domain expressed in Escherichia coli Rosetta Gami 2 (DE3) pLysS cells by SPR method. A digest of the protocol: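 Human NRP1-b1 (residues 273–427, His6-tagged) was amine-coupled to a CM5 chip at high and low density; an unmodified spot served as reference. Runs were at 25 °C in PBS with 0.05% P20 and 3% DMSO. Compound was tested as 2-fold dilutions from 16 µM to 31 nM with 60 s injections. KD was taken from steady-state responses, DMSO-corrected; mean ± SD of the two surfaces.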

The species named for series [3] is Homo sapiens. Kind of series: Antiinvasive activity in NRP1 expressing human A375P spheroids at 30 uM after 7 days. Format: functional.
Series [4] concerns Mus musculus. Put plainly: Volume of distribution in BALB/c mouse at 2 mg/kg, iv administered as bolus dose by LC-MS method. The note with it: in vivo. Format: ADME, organism-based. A digest of the protocol: as §1
Series [5] is filed under the species Mus musculus. Kind of series: Immunomodulating activity in C57/Bl6 mouse Nrp1-positive Treg cells assessed as inhibition of glioma conditioned media-induced TGFbeta production at 500 nM preincubated for 2 hrs followed by glioma conditioned media challenge measured after 12 hrs by ELISA. Format: functional. The procedure, abridged:
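CD4+ Nrp1+ splenic T cells from 6-week-old C57/Bl6 mice were plated at 200000 per well on anti-CD3ε with anti-CD28 and expanded 72 h. Cells were pretreated 2 h with DMSO or 500 nM compound. They were then given 50% conditioned medium from serum-starved GL261 cells, and TGFβ was measured by ELISA after 12 h.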

Series [6] deals with T1, Neuropilin-1. Kind of series: Inhibition of biotinylated VEGF-A binding to human NRP1 expressed in human DU145 cells after 2 hrs. Type of series: cell-based.
Series [7] addresses T1, Neuropilin-1. Kind of series: Inhibition of VEGF-A-stimulated NRP1-mediated VEGFR2 phosphorylation at Tyr1175 in HUVEC at 30 uM preincubated for 30 mins followed by VEGFA stimulation measured after 10 mins by immunoblot method relative to control. Format: cell-based. The procedure, abridged: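 Confluent HUVECs serum-starved 16 h in 0.5% serum, preincubated 30 min with 3, 10 or 30 µM compound, 0.1% DMSO or medium, then 1 ng/mL VEGF-A for 10 min. RIPA lysates were immunoblotted. Densitometry of pVEGF-R2/KDR was normalised to total VEGF-R2/KDR, from three independent experiments, means ± SEM.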

Series [8] deals with HUVEC. Put plainly: Antiangiogenic activity in HUVEC co-cultured with HDF assessed as inhibition of VEGFA-induced tubular network length at 30 uM after 4 days by immunofluorescence method relative to control. Format: functional. The note with it: Homo sapiens, 96 h. The procedure, abridged: (§2)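 HDF were grown to confluence in 24-well plates and 10000 HUVECs were seeded on top in endothelial growth medium with 1% FBS. Cocultures received 0.1% DMSO, VEGF 25 ng/mL, 30 μM compound, or compound plus VEGF, for 4 days at 37 °C. They were ethanol-fixed and stained for von Willebrand factor. Branch points, network area and length were scored in four fields per well; three independent experiments.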

Series [9] relates to HUVEC. Put plainly: Antiangiogenic activity in HUVEC co-cultured with HDF assessed as inhibition of number of VEGFA-induced branch points in tubular networks at 30 uM after 4 days by immunofluorescence method relative to control. Type of series: functional. Particulars: Homo sapiens, 96 h. The procedure, abridged: as §2
The test system of series [10] is Mus musculus. Kind of series: Half life in BALB/c mouse at 2 mg/kg, iv administered as bolus dose by LC-MS method. Type of series: ADME, organism-based. Particulars: in vivo. The procedure, abridged: as §1
The test system of series [11] is HUVEC. Kind of series: Antimigratory activity in HUVEC assessed as delay in VEGFA-induced wound closure at 30 uM after 5 days. Format: functional, cell-based. Particulars: Homo sapiens. A digest of the protocol:
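HUVECs were starved overnight in 1% EBM, then wounded at 95% confluence. Wells received 1% EGM with 0.1% DMSO, 25 ng/mL VEGF-A and/or 30 μM compound. Migration into the wound was imaged every 2 h by live-cell imaging. Three independent experiments, 12 replicates per treatment.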

In series [12] the target is T2, Neuropilin-2 (Homo sapiens) (UniProt O60462).
T2 sequence (whole entry): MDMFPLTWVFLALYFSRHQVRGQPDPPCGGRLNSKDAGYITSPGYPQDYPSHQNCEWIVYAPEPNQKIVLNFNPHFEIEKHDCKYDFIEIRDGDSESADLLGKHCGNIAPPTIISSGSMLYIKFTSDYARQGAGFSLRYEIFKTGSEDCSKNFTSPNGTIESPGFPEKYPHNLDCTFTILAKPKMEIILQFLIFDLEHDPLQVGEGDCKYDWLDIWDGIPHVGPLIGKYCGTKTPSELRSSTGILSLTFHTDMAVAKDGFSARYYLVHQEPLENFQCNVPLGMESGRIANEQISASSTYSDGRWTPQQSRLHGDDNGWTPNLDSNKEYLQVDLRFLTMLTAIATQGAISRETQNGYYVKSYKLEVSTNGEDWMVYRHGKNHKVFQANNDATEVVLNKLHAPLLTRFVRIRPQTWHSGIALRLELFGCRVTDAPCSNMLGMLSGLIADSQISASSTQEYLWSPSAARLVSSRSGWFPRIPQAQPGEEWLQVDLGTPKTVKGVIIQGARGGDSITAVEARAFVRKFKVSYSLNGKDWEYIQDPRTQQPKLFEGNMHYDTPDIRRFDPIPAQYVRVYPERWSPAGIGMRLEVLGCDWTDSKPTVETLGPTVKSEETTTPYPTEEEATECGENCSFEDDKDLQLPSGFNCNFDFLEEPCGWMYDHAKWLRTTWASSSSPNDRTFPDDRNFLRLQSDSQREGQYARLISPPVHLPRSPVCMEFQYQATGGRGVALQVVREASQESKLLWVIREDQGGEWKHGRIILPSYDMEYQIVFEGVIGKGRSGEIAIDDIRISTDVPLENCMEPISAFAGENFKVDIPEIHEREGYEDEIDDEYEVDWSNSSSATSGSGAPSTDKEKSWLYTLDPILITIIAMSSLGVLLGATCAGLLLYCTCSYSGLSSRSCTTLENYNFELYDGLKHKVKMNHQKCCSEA
Put plainly: Binding affinity to His6-tagged recombinant human NRP2 at 62.5 to 1000 nM treated for 60 secs by SPR method.

For series [13], the system named is Mus musculus. Put plainly: AUC (infinity) in BALB/c mouse at 2 mg/kg, iv administered as bolus dose by LC-MS method. Format: ADME, organism-based. More on the design: dose 2 mg/kg, route intravenous, time infinity. Particulars: in vivo. A digest of the protocol: as §1
In series [14] the test system is HUVEC. Kind of series: Antimigratory activity in HUVEC at 30 uM after 4 hrs by transwell assay. Format: functional, cell-based. The note with it: Homo sapiens. The procedure, abridged:
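HUVECs (1.5×10^5 per well, serum-free EBM) were placed in upper inserts with 8 µm pores. The bottom chamber held serum-free medium with 25 ng/mL VEGF-A, 0.1% DMSO, 30 μM compound, or VEGF-A plus compound. After 4 h at 37 °C, cells that migrated were stained and counted in three random fields; five independent experiments.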

For series [15], the target named is T1, Neuropilin-1. Kind of series: Binding affinity to N-terminal His6-tagged recombinant human NRP1-b1 domain expressed in Escherichia coli Rosetta Gami 2 (DE3) pLysS cells at 200 uM treated every 2 mins by ITC method.
Series [16] concerns HUVEC. Put plainly: Antimigratory activity in VEGFA-induced HUVEC at 30 uM after 4 hrs by transwell assay relative to control. Type of series: functional, Homo sapiens. The procedure, abridged:
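Transwell chemotaxis used 8 µm pore PET inserts. The bottom chamber held serum-free medium with or without 25 ng/mL VEGF-A, 0.1% DMSO, or 30 µM compound. HUVECs in serum-free EBM were added to the top chamber and incubated at 37 °C for 4 h. Non-migrated cells were removed, and membranes were fixed and stained. Migrated cells were counted in three random fields per well across five independent experiments, reported as mean ± SEM.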

The next series has as its system Aorta. Put plainly: Antiangiogenic activity in wild type C57Bl/6 mouse aortic ring assessed as inhibition of VEGFA-induced vessel sprouting at 30 uM after 7 days relative to control. Type of series: functional. A digest of the protocol: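 Thoracic aortas from female wild-type C57Bl/6 mice were cut into 0.5 mm rings, serum-starved overnight, and embedded in rat-tail type 1 collagen. Rings were cultured in OptiMEM with 2.5% FBS containing 0.1% DMSO, 25 ng/mL VEGF-A and/or 30 μM compound at 37 °C for 7 days, with medium changed on days 3 and 5. They were then fixed and stained with isolectin B4 and SMA, and sprout area was quantified by image analysis.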

Series [17] is filed under the species Homo sapiens. Put plainly: Antiinvasive activity in VEGFA-induced NRP1 expressing human A375P spheroids at 30 uM after 7 days. Format: functional.
Series [18] has as its target T1, Neuropilin-1. Put plainly: Inhibition of biotinylated VEGF-A binding to N-terminal His6-tagged recombinant human NRP1-b1 domain expressed in Escherichia coli Rosetta Gami 2 (DE3) pLysS cells after 2 hrs.
Series [19] relates to Mus musculus. Kind of series: Cmax in BALB/c mouse at 2 mg/kg, iv administered as bolus dose by LC-MS method. The note with it: in vivo. Format: ADME, organism-based. Details: dose 2 mg/kg, route intravenous. A digest of the protocol:
as §1

Another series in a line: in vivo. Particulars: mouse, iv, 2.5 mg/kg.
Series [20] is described as follows: Half life in human plasma at 10 uM by MS/MS analysis. Type of series: ADME, cell-free.
Series [21] concerns the target T1, Neuropilin-1. Kind of series: Binding affinity to recombinant human NRP1 extracellular domain by SPR method.

T1 sequence (O14786 whole entry, the tested form may be a part): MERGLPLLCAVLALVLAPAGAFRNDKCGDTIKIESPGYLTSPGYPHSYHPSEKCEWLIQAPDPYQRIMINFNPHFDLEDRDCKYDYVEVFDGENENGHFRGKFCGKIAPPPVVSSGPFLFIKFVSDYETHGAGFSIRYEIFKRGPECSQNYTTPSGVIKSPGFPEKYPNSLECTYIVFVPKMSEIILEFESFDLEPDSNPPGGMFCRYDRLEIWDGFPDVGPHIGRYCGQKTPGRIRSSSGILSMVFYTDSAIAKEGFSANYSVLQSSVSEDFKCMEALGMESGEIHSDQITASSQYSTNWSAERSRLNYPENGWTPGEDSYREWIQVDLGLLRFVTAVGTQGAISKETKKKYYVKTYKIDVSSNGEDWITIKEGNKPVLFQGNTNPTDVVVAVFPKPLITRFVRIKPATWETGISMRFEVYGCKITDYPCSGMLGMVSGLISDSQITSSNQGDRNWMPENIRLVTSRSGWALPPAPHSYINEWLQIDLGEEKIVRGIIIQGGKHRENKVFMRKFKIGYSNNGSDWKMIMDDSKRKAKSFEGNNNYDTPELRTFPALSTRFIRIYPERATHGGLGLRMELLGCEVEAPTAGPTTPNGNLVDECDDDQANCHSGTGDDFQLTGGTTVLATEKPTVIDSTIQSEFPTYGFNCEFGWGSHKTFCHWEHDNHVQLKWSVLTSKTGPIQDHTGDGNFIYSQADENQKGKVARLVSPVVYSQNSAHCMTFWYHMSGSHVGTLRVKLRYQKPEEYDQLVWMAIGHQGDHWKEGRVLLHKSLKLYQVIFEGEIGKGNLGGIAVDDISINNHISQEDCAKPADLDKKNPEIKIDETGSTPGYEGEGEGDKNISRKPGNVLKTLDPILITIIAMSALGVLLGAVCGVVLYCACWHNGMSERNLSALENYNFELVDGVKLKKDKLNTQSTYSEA

For the molecule `N=C(N)NCCC[C@H](NC(=O)c1sccc1NS(=O)(=O)c1cc(-c2ccc(CN)cc2)cc2c1OCC2)C(=O)O`, the Tmax in the series with Mus musculus [1] was 4.8 min. At Neuropilin-1 [2], the pKd is 5.88. In addition, the result (in the series filed under Homo sapiens [3]; in series [12]; in the series on HUVEC [14]) was inactive. In the series on Mus musculus [4], the Vd is 4.39682 L/kg. The inhibition result in the series listed under Mus musculus [5] was “Active”. Also, the pIC50 on Neuropilin-1 [6] is 5.80; at Neuropilin-1 [18] it was 6.22. Besides, the inhibition at Neuropilin-1 [7] came to 50%. The inhibition at 30 µM in the series with HUVEC [8] is 40%; with HUVEC [9] it was 41%. The t1/2 in the series with Mus musculus [10] worked out at 257 min. Also, the result in the series with HUVEC [11] and in the series filed under Homo sapiens [17] was Active. Moreover, in the series with Mus musculus [13], the AUC came out at 2379 ng·h/mL. At Neuropilin-1 [15], the Ka stood at 4.14 ×10⁶ /M. In addition, the Activity with HUVEC [16] was greater than 60%. Besides, the “fold change (FC)” value in the series on Aorta was determined as 7. The Cmax in the series on Mus musculus [19] came to 1678 ng/mL.

With `N=C(N)NCCC[C@H](NC(=O)c1sccc1NS(=O)(=O)c1cccc2nsnc12)C(=O)O`, in the series “in vivo”, the half-life is 30 min.

The molecule `CCCCCCCC(=O)N[C@@H](CO)C(=O)N[C@H]1CSSC[C@@H]2NC(=O)[C@H]([C@@H](C)O)NC(=O)[C@H](CCCNC(=N)N)NC(=O)[C@H](CCC(=O)O)NC(=O)[C@H](CC(N)=O)NC(=O)[C@H](CC(C)C)NC(=O)[C@H](CCC(=O)O)NC(=O)[C@H](CC(C)C)NC(=O)[C@H](CCC(N)=O)NC(=O)[C@H](CCCNC(=N)N)NC(=O)[C@H](C)NC(=O)[C@H](CCCCN)NC(=O)[C@H](CSSC[C@@H](C(=O)N[C@@H](CC(=O)O)C(=O)N[C@@H](CCCCN)C(=O)N3CCC[C@H]3C(=O)N[C@@H](CCCNC(=N)N)C(=O)N[C@@H](CCCNC(=N)N)C(N)=O)NC(=O)[C@H](CCCNC(=N)N)NC2=O)NC(=O)[C@H](CCCNC(=N)N)NC(=O)[C@H](CO)NC(=O)[C@H](CC(=O)O)NC(=O)[C@H]([C@@H](C)O)NC(=O)[C@H](CC(N)=O)NC(=O)[C@H](CCCCN)NC1=O` (Octanoyl-SCKNTDSRCKARQLELNERTCRCDKPRR-NH2; disulfide 2-21, 9-23) registered a half-life at 10 µM in series [20] of less than 5 min. Further, at Neuropilin-1 [21], the pKd was 7.12.
